Measurements: ChEMBL document CHEMBL4732185, “Synthesis, biological evaluation and structure-activity relationship of novel dichloroacetophenones targeting pyruvate dehydrogenase kinases with potent anticancer activity” (Eur J Med Chem, 2021)
The source made the active and inactive calls.

Assays:
A-375 [1] = assay: Induction of apoptosis in human A375 cells assessed as necrotic cells at 2.5 uM after 36 hrs by annexinV-FITC/propidium iodide staining based flow cytometric analysis (reference value: 1.63%); type: functional
A-375 [2] = assay: Inhibition of PDK in human A375 cells assessed as reduction lactate formation at 2.5 to 5 uM after 4 hrs by Nova Bio-profile Flex analyzer; type: cell-based; conditions: dose 2.5-5 µM
Outline: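 A375 cells seeded at 2.5 × 10⁵/well in 24-well plates and cultured overnight. Treated 4 h at 37 °C. Medium collected and centrifuged 4 min at 12000 rpm for lactate determination.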

A-375 [3] = assay: Induction of apoptosis in human A375 cells assessed as early apoptotic cells at 2.5 uM after 36 hrs by annexinV-FITC/propidium iodide staining based flow cytometric analysis (reference value: 3.2%); type: functional
A-375 [4] = assay: Induction of cell cycle arrest in human A375 cells assessed as accumulation at G2 phase at 1 uM after 24 hrs by propidium iodide staining based flow cytometric analysis (reference value: 10.02%); type: functional
MCF7 = assay: Antiproliferative activity against human MCF7 cells assessed as growth inhibition after 72 hrs by MTT assay; type: functional, cell-based; conditions: Homo sapiens, MCF7, 72 h; read-out: IC50
Outline: (§1)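 MTT viability assay. Cancer lines seeded at 3000–6000 cells/well and L02 at 7000 cells/well, cultured overnight, then exposed to a full dose range for 72 h. MTT (0.5 mg/mL) added for 4 h, supernatant removed, formazan dissolved in DMSO, absorbance read at 570 nm. IC50 taken as the mean of three independent experiments. Cells grown in DMEM + 10% FBS, 37 °C, 5% CO2.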

L02 = assay: Cytotoxicity against human L02 cells assessed as reduction in cell viability after 72 hrs by MTT assay; type: cell-based; conditions: Homo sapiens, L02, 72 h; read-out: IC50; outline: as §1
A-375 [5] = assay: Inhibition of PDK in human A375 cells assessed as reduction in phosphorylation of PDC E1alpha at ser293 residues at 2.5 to 5 uM after 24 hrs by Western blot analysis; type: cell-based; conditions: dose 2.5-5 µM
Outline: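 A375 cells in 6-well plates, treated 24 h. Lysed 15 min and spun 12000 rpm at 4 °C for 15 min. Protein equalized by BCA and denatured in SDS buffer at 100 °C for 8 min. Run on SDS-PAGE, transferred to nitrocellulose, blocked in 5% milk 2 h, primary antibody overnight, HRP anti-rabbit IgG 2 h, ECL detection.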

A-375 [6] = assay: Induction of mitochondrial membrane depolarization in human A375 cells at 2 to 10 uM after 4 hrs by JC-1 staining based confocal microscopic analysis; type: functional, cell-based; conditions: dose 2-10 µM
Outline: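 Mitochondrial membrane potential. A375 cells seeded at 4 × 10^4 cells/mL, grown overnight, then treated at 2, 5 or 10 µM at 37 °C for 4 h. Stained with JC-1 in fresh medium for 15 min at 37 °C, washed three times with cool PBS and imaged by laser scanning confocal microscopy (red J-aggregate vs green monomer).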

[7] = Inhibition of PDK (unknown origin) using RYHGHSMSDP as substrate after 30 mins by Kinase-Glo luminescent assay; set-up: species or system Homo sapiens
A-375 [8] = assay: Inhibition of PDK in human A375 cells assessed as increase in oxygen consumption rate after 4 hrs by XFe cell Mito stress test assay; type: cell-based; conditions: dose 2.5-5 µM
Outline: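 A375 cells attached, then given an extra 100 µL growth medium and incubated 24 h. Treated 4 h, then rinsed twice with pre-warmed XFe base medium. OCR measured as in a previous report.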

A-375 [9] = assay: Induction of apoptosis in human A375 cells assessed as early apoptotic cells at 5 uM after 12 hrs by annexinV-FITC/propidium iodide staining based flow cytometric analysis (reference value: 0.87%); type: functional
A-375 [10] = assay: Induction of apoptosis in human A375 cells assessed as viable cells at 5 uM after 12 hrs by annexinV-FITC/propidium iodide staining based flow cytometric analysis (reference value: 97.94%); type: functional; conditions: read-out: Activity
HCT-116 = assay: Antiproliferative activity against human HCT-116 cells assessed as growth inhibition after 72 hrs by MTT assay; type: functional, cell-based; conditions: Homo sapiens, HCT-116, 72 h; read-out: IC50; outline: as §1
A-375 [11] = assay: Inhibition of cell migration in human A375 cells at 0.5 to 2 uM after 24 hrs by wound healing assay; type: functional, cell-based; conditions: dose 0.5-2 µM
Outline: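 A375 monolayer scratched and treated for 24 h, imaged at ×100. Closure ratio (%) = (start scratched area − after scratched area)/start scratched area, compared with control. P < 0.05 versus control considered significant.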

A549 = assay: Antiproliferative activity against human A549 cells assessed as growth inhibition at 1 uM after 72 hrs by MTT assay relative to control; type: functional; conditions: read-out: GI
Outline: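 Single-concentration MTT screen on MCF-7 and A549 cells grown in DMEM + 10% FBS. Cells at 3000–6000/well, cultured overnight, then given compound in buffer with 1% DMSO for 72 h. MTT (0.5 mg/mL) added for 4 h, formazan dissolved in DMSO, A570 read. Percent inhibition reported as the average ± S.D. of three independent measurements.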

A-375 [12] = assay: Induction of apoptosis in human A375 cells assessed as early apoptotic cells at 1 uM after 36 hrs by annexinV-FITC/propidium iodide staining based flow cytometric analysis (reference value: 3.2%); type: functional
A-375 [13] = assay: Induction of cell cycle arrest in human A375 cells assessed as accumulation at G1 phase after 24 hrs by propidium iodide staining based flow cytometric analysis; type: functional; conditions: dose 1-5 µM
A-375 [14] = assay: Induction of ROS generation in human A375 cells at 1 to 5 uM after 4 hrs by DCFH-DA staining based assay; type: functional, cell-based; conditions: dose 1-5 µM
Outline: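 ROS assay. A375 cells loaded with diluted DCFH-DA for 45 min at 37 °C, washed three times with PBS, then treated with compound at 37 °C for 4 h. Fluorescence read on a microplate reader at Ex/Em 485/535 nm.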

PC-3 = assay: Antiproliferative activity against human PC3 cells assessed as growth inhibition after 72 hrs by MTT assay; type: functional, cell-based; conditions: Homo sapiens, PC-3, 72 h; read-out: IC50; outline: as §1
Homo sapiens = species: Homo sapiens; assay: Inhibition of PDK (unknown origin) using RYHGHSMSDP as substrate at 1 uM after 30 mins by Kinase-Glo luminescent assay
A-375 [15] = assay: Induction of cell cycle arrest in human A375 cells assessed as accumulation at G1 phase at 2.5 uM after 24 hrs by propidium iodide staining based flow cytometric analysis (reference value: 52.65%); type: functional
A-375 [16] = assay: Induction of cell cycle arrest in human A375 cells assessed as accumulation at S phase at 5 uM after 24 hrs by propidium iodide staining based flow cytometric analysis (reference value: 37.33%); type: functional
A-375 [17] = assay: Induction of cell cycle arrest in human A375 cells assessed as accumulation at S phase at 1 uM after 24 hrs by propidium iodide staining based flow cytometric analysis (reference value: 37.33%); type: functional
A-375 [18] = assay: Induction of apoptosis in human A375 cells assessed as late apoptotic cells at 2.5 uM after 36 hrs by annexinV-FITC/propidium iodide staining based flow cytometric analysis (reference value: 1.02%); type: functional
A-375 [19] = assay: Antiproliferative activity against human A375 cells assessed as growth inhibition after 72 hrs by MTT assay; type: functional, cell-based; conditions: Homo sapiens, A-375, 72 h; read-out: IC50; outline: as §1

SMILES: CC(C)(CO)c1ccc(Nc2ccc(C(=O)C(Cl)Cl)cc2[N+](=O)[O-])cc1
- Activity (A-375 [1]): 3.17%
- inhibition (A-375 [2]): Active
- Activity (A-375 [3]): 5.6%
- Activity (A-375 [4]): 9.64%
- IC50 (MCF7): 2400 nM
- IC50 (L02): 14400 nM
- inhibition (A-375 [5]): Active
- Activity (A-375 [6]): Active
- EC50 [7]: 90 nM
- inhibition (A-375 [8]): Dose-dependent effect
- Activity (A-375 [9]): 8.7%
- viability at 5 µM (A-375 [10]): 82.8%
- IC50 (HCT-116): 2100 nM
- inhibition (A-375 [11]): Active
- inhibition of growth at 1 µM (A549): 29.4%
- Activity (A-375 [12]): 6.64%
- Activity (A-375 [13]): Dose-dependent effect
- Activity (A-375 [14]): Active
- IC50 (PC-3): 3800 nM
- inhibition (Homo sapiens): 98.7%
- Activity (A-375 [15]): 60.75%
- Activity (A-375 [16]): 27.43%
- Activity (A-375 [17]): 34.63%
- Activity (A-375 [18]): 22.3%
- IC50 (A-375 [19]): 1100 nM
